A short description of data set [1]: melting temperature; fluorescence melt of hairpins on a sequencing array, two-state fit, raised by 9.35 °C to match UV melts. The note with it: sodium 0.088 M. The method in brief:
(§1)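 Two-state fits, bootstrapped, provided melting temperature and folding enthalpy from Cy3 fluorescence normalised to pre-quench Cy3 and to control constructs. Library hairpins with annealed Cy3 and quencher oligos were imaged on a sequenced MiSeq flow cell in 50 mM Na-HEPES pH 8.0, 25 mM NaCl, at 2.5 °C intervals up to 60 °C. Four replicates were combined with inverse-variance weighting. A 9.35 °C upward shift was applied to fitted temperatures to match UV melts.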

The nature of data set [2]: folding enthalpy; higher = less favourable; fluorescence melt of hairpins on a sequencing array, two-state fit. As to conditions: sodium 0.088 M. In outline: as §1

Turning to GCGTACGAAAGTAGGCGC ((((((....)))..))), the Tm in data set [1] was determined as 56 °C. Further, in data set [2], the folding enthalpy is -30 kcal/mol.
Taken in the same sequence, the figures for GCCCGAGCGAAAGCTGGC (((..(((....)))))) were 50.9 °C and -16.1 kcal/mol.
Regarding GATCGTATAACGATC ((((((...)))))), the Tm in data set [1] amounted to 55.7 °C. For the same sequence, in data set [2], the folding enthalpy is -47.3 kcal/mol.
As to GCTAAGCGAAAGCTACGC ((..(((....)))..)), in data set [1], the Tm worked out at 39.2 °C. Besides, in data set [2], the folding enthalpy was -13.2 kcal/mol.
Take GCCTGGACGAAAGTCGGC (((..(((....)))))): the Tm in data set [1] worked out at 51.2 °C. Moreover, the folding enthalpy in data set [2] is -22.6 kcal/mol.
On to GATCCACGTTTGGATC ((((((....)))))), for which, in data set [1], the Tm was determined as 50.5 °C. Also, in data set [2], the folding enthalpy was -34.6 kcal/mol.
Take GAGTTGGGAAACTGACTC ((((..(....)..)))): in data set [1], the Tm was 34.4 °C. The folding enthalpy in data set [2] was -26.7 kcal/mol.
Taken in the same sequence, the figures for GCCAAGCGAAAGCTAAGC ((..(((....)))..)) were 37.6 °C and -14.4 kcal/mol.
The like results for GTCGAGGGAAACCTTGGC (.(.(((....))).).) were, in that order, 36 °C and -21.8 kcal/mol.
Regarding CACTCGAAAGAGTG (((((....))))), the Tm in data set [1] is 59.9 °C. Moreover, the folding enthalpy in data set [2] is -24.4 kcal/mol.
Turning to GTATACGAAAGTAACTAC ((((((....)))..))), the Tm in data set [1] was 26.4 °C. Also, the folding enthalpy in data set [2] is -19.9 kcal/mol.
Taken in the same sequence, the figures for GATCAACAATTTGATC ((((((....)))))) were 38 °C and -26.8 kcal/mol.
For the sequence GGGGTCGAAAGACAGCCC ((((((....)))..))), in data set [1], the Tm stood at 46.2 °C. Further, the folding enthalpy in data set [2] is -16.6 kcal/mol.
Taken in the same sequence, the figures for GCATTGACGAAAGTCTGC (((..(((....)))))) were 38.9 °C and -16.5 kcal/mol.
Taken in the same sequence, the figures for GATCATGCGAATGATC ((((((....)))))) were 53.8 °C and -46.8 kcal/mol.
The like results for GCACATGCGAAAGCATGC (((..(((....)))))) were, in that order, 40.4 °C and -7.24 kcal/mol.
Consider GCCAGTGGAAACACTAGC ((.((((....)))).)), for which the Tm in data set [1] worked out at 39.9 °C. Further, the folding enthalpy in data set [2] was -21.9 kcal/mol.
Taken in the same sequence, the figures for GCGCAATCGAAAGATCGC (((..(((....)))))) were 45.5 °C and -24.1 kcal/mol.
Taken in the same sequence, the figures for GACACAGGAAACCGTGTC (((((.(....).))))) were 48.4 °C and -41.1 kcal/mol.
The like results for GTGTCCGAAAGGAATCAC ((((((....)))..))) were, in that order, 34.3 °C and -17.3 kcal/mol.
As for GCAAATCGAAAGATCTGC (((.(((....))).))), the Tm in data set [1] was found to be 40.4 °C. In addition, the folding enthalpy in data set [2] is -28.3 kcal/mol.
As for GGGAACCGAAAGGTCCC (((.(((....)))))), the Tm in data set [1] amounted to 57.3 °C. In addition, the folding enthalpy in data set [2] is -20.9 kcal/mol.
As for GATCAGTACCCTGATC ((((((....)))))), the Tm in data set [1] was 49.4 °C. Also, in data set [2], the folding enthalpy is -35.6 kcal/mol.
Taken in the same sequence, the figures for GATCCAACGTTGGATC ((((((....)))))) were 55.6 °C and -58.1 kcal/mol.
For GCAGTTGGAAACAGTTGC (((..((....))..))), the Tm in data set [1] came out at 29.7 °C. The folding enthalpy in data set [2] was -13.8 kcal/mol.
For the sequence GATGACGAAAGTCATATC ((((((....)))..))), the Tm in data set [1] is 50 °C. Also, the folding enthalpy in data set [2] is -14 kcal/mol.
Taken in the same sequence, the figures for GGTTTGGGAAACTAAACC (((((.(....).))))) were 44.7 °C and -33 kcal/mol.
For GGAGGTCGAAAGACATCC (((.(((....))).))), the Tm in data set [1] was determined as 57.5 °C. The folding enthalpy in data set [2] is -38.7 kcal/mol.
Turning to GCTAGCGAAAGCTTCAGC ((((((....)))..))), the Tm in data set [1] came to 39.1 °C. For the same sequence, in data set [2], the folding enthalpy is -10.9 kcal/mol.
The like results for GATCCCATTGGGGATC ((((((....)))))) were, in that order, 62.1 °C and -38.2 kcal/mol.
The like results for GCACGGCGAAAGCCTGC (((.(((....)))))) were, in that order, 58.7 °C and -18.1 kcal/mol.
Consider GCCCTAGGAAACTAGGGC (((((((....))))))), for which the Tm in data set [1] is 67.5 °C. Moreover, the folding enthalpy in data set [2] is -31.2 kcal/mol.
Taken in the same sequence, the figures for GATCACCCTGTGATC ((((((...)))))) were 59.3 °C and -42.3 kcal/mol.
Taken in the same sequence, the figures for GATCCACCGCTGGATC ((((((....)))))) were 50 °C and -39.8 kcal/mol.
For the sequence GCCCCCGAAAGGGAGGC ((((((....))).))), in data set [1], the Tm amounted to 68.7 °C. Also, in data set [2], the folding enthalpy is -29.7 kcal/mol.
For the sequence GATGGCCCGAAAGGGATC (((..(((....)))))), the Tm in data set [1] is 34.3 °C. For the same sequence, in data set [2], the folding enthalpy is -11 kcal/mol.
The like results for GAGCTGCGAAAGCACCTC (((.(((....))).))) were, in that order, 39.7 °C and -17 kcal/mol.
Turning to GCTCCGCGAAAGCAGTGC ((.(.((....)).).)), in data set [1], the Tm is 41.4 °C. Further, the folding enthalpy in data set [2] is -12.5 kcal/mol.
In the case of GATCTGCGAAAGCACATC (((.(((....))).))), in data set [1], the Tm amounted to 30.4 °C. Also, in data set [2], the folding enthalpy was -13.5 kcal/mol.
Take GACGTAGGAAACTACATC ((.((((....)))).)): the Tm in data set [1] is 28.4 °C. In addition, the folding enthalpy in data set [2] was -13.1 kcal/mol.
Taken in the same sequence, the figures for GCTGGGCGAAAGCTCGGC ((.(.((....)).).)) were 60.3 °C and -32.5 kcal/mol.
GCGGGGCGAAAGCGCAGC ((.(.((....)).).)): the Tm in data set [1] came out at 59.5 °C. Besides, the folding enthalpy in data set [2] was -23.5 kcal/mol.
Take GGAACTGGAAACAGTCCC ((.((((....)))).)): the Tm in data set [1] was 40 °C. In addition, the folding enthalpy in data set [2] was -25.4 kcal/mol.
Turning to GGGCAGCCGAAAGGCCCC (((..(((....)))))), in data set [1], the Tm stood at 48.1 °C. Further, the folding enthalpy in data set [2] is -15.1 kcal/mol.
Taken in the same sequence, the figures for GTTTATCGAAAGATAAC (((.(((....)))))) were 35.5 °C and -18.6 kcal/mol.
The like results for GCGAACTTCGC ((((...)))) were, in that order, 48.5 °C and -17.3 kcal/mol.
The like results for GCTCATCGAAAGATAAGC (((.(((....))).))) were, in that order, 39.6 °C and -23.8 kcal/mol.
On to GCCGCGCGAAAGCGCTGC ((.((((....)))).)), for which the Tm in data set [1] was determined as 61.5 °C. For the same sequence, the folding enthalpy in data set [2] was -16.6 kcal/mol.
For GTCACAGAAATGTGAC ((((((....)))))), the Tm in data set [1] came to 56.8 °C. Further, in data set [2], the folding enthalpy was -35.2 kcal/mol.
The like results for GATCCACGAGTGGATC ((((((....)))))) were, in that order, 62.8 °C and -39.8 kcal/mol.
The like results for GGGAAACGAAAGTTGCCC (((.(((....))).))) were, in that order, 56.6 °C and -43.9 kcal/mol.
Taken in the same sequence, the figures for GCAGCTGGAAACAGCCAC (..((((....))))..) were 31 °C and -10.6 kcal/mol.
As to GTTAATGGAAACGTTAAC (((((.(....).))))), the Tm in data set [1] is 35.7 °C. The folding enthalpy in data set [2] is -29.2 kcal/mol.
With GCGCACCGAAAGGTCGC (((.(((....)))))), the Tm in data set [1] amounted to 67 °C. In addition, the folding enthalpy in data set [2] was -25.7 kcal/mol.
Turning to GGTGCCGCGAAAGCGACC (((..(((....)))))), the Tm in data set [1] amounted to 45.6 °C. Further, the folding enthalpy in data set [2] was -9.79 kcal/mol.

The values above are taken from the array DNA melting data of Ke et al. (doi:10.1101/2024.01.08.574731).
